Data on one compound can be found in ChEMBL document CHEMBL3784976 (J Med Chem, 2016).

≈ marks a conversion by molar mass, not a printed value. Calls of active or inactive are those of the source. The calls are words filed in the database; no cut-off is given here.

The species entered for one data set is Rattus norvegicus. Put plainly: Displacement of [35S]TBPS from GABA gated chloride channel in rat cerebral cortex assessed as remaining radioligand binding at 10 uM after 120 mins by scintillation counting method relative to control. Format: tissue-based.
The nature of data set [1]: Solubility of compound in simulated intestinal fluid. The class given is ADME.
In data set [2] the target is Transient receptor potential cation channel subfamily A member 1 (Rattus norvegicus, UniProt Q6RI86). Description: Antagonist activity at rat TRPA1 expressed in tetracycline-inducible T-REx expression system transfected CHO cells assessed as inhibition of hypo osmolarity buffer-induced 45Ca2+ uptake preincubated for 10 mins followed by hypo osmolarity buffer addition measured after 3 mins by TopCount microplate scintillator counting method. Format: cell-based. A digest of the protocol: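 Compound given 10 min at RT in Ham's F12/15 mM HEPES/0.1% BSA, final 2.0 nM–40 μM (1:3 steps); then hypo-osmolar buffer (final 100 mOsmol) with 45Ca2+ (final 10 μCi/mL), 3 min at RT. Cells washed three times in PBS/0.1 mg/mL BSA, then scintillation counted. Hypotonic uptake = 100%, 300 mOsmol/L buffer = 0%. POC fitted to a four-parameter curve for IC50.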

Data set [3] deals with Adenosine receptor A2a (Homo sapiens) (UniProt P29274). Description: Displacement of [3H]CGS-21680 from human recombinant adenosine A2A receptor expressed in HEK293 cells assessed as remaining radioligand binding at 10 uM after 120 mins by scintillation counting method relative to control. The class given is cell-based. (In general: Displacement assays read how much labelled ligand stays bound in the presence of the test substance.)

Data set [4] has as its target Transient receptor potential cation channel subfamily V member 1 (Rattus norvegicus) (UniProt O35433). Description: Antagonist activity at rat TRPV1 assessed as inhibition of capsaicin-induced Ca2+ influx up to 10 uM preincubated for 2.5 mins followed by capsaicin addition measured for 1 min by luminescence assay.
In data set [5] the target is Beta-1 adrenergic receptor (Homo sapiens) (UniProt P08588). Description: Displacement of (-)-[3H]CGP-12177 from human recombinant adrenergic beta1 receptor expressed in HEK293 cells assessed as remaining radioligand binding at 10 uM after 60 mins by scintillation counting method relative to control. The class given is cell-based.
For a further data set, the species on record is Homo sapiens. Put plainly: Binding affinity to human delta 2-type opioid receptor assessed as remaining radioligand binding at 10 uM by radioligand displacement assay relative to control.
Data set [6] can be described thus: Ratio of fCmax in rat at 30 mg/kg, po to IC50 for rat TRPA1 expressed in tetracycline-inducible T-REx expression system transfected CHO cells by 45Ca2+ uptake assay.
The nature of data set [7]: Solubility of compound in pH 7.4 phosphate buffered saline. Format: physicochemical.

Adenosine receptor A2a (Homo sapiens), sequence (P29274 whole entry): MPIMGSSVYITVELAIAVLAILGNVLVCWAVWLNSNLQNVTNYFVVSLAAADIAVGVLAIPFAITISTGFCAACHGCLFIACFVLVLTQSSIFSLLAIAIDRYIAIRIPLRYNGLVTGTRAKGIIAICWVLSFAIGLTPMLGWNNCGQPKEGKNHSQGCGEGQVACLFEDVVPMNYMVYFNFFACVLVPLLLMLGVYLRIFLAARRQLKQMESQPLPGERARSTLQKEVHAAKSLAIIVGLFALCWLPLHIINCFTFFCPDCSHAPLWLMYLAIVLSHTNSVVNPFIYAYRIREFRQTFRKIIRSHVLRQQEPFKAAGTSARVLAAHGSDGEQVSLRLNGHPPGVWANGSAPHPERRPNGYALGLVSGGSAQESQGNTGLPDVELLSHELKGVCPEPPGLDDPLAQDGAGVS
Beta-1 adrenergic receptor (Homo sapiens), sequence (P08588 whole entry, looked up): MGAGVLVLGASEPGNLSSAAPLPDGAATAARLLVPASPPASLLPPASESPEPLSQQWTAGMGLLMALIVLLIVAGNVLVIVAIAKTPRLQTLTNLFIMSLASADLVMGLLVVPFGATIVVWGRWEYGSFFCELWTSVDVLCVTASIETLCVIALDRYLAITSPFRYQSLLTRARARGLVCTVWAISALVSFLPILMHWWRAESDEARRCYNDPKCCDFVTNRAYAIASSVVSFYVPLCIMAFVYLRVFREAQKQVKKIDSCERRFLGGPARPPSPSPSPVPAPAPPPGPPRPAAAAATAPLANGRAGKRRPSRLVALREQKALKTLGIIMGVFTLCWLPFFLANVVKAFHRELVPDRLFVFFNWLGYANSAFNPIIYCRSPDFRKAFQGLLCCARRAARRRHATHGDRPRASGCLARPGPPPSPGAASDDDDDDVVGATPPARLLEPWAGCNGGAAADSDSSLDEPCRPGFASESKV
Transient receptor potential cation channel subfamily V member 1 (Rattus norvegicus), sequence (O35433 whole entry): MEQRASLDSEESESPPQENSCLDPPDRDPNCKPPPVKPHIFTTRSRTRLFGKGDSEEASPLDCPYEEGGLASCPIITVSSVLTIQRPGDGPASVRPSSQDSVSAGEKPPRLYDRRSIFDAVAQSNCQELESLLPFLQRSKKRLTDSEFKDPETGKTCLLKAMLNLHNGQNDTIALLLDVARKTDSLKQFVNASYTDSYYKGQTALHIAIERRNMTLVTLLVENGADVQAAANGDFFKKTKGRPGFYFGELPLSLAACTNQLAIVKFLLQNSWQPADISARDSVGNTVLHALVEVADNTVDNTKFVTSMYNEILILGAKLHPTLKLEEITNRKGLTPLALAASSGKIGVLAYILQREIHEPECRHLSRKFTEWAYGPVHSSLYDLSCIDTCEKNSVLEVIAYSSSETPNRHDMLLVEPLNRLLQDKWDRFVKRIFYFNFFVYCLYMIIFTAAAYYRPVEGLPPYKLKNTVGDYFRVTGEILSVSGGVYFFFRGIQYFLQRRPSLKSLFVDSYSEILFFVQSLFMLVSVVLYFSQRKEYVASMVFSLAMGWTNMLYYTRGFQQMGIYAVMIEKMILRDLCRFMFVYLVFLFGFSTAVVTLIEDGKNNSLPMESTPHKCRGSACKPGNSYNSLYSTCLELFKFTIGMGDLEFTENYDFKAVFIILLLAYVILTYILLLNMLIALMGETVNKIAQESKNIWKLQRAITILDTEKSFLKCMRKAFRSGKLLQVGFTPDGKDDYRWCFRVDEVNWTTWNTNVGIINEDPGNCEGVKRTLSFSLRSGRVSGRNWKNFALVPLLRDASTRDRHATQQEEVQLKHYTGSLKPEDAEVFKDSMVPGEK
Transient receptor potential cation channel subfamily A member 1, sequence (Q6RI86 whole entry): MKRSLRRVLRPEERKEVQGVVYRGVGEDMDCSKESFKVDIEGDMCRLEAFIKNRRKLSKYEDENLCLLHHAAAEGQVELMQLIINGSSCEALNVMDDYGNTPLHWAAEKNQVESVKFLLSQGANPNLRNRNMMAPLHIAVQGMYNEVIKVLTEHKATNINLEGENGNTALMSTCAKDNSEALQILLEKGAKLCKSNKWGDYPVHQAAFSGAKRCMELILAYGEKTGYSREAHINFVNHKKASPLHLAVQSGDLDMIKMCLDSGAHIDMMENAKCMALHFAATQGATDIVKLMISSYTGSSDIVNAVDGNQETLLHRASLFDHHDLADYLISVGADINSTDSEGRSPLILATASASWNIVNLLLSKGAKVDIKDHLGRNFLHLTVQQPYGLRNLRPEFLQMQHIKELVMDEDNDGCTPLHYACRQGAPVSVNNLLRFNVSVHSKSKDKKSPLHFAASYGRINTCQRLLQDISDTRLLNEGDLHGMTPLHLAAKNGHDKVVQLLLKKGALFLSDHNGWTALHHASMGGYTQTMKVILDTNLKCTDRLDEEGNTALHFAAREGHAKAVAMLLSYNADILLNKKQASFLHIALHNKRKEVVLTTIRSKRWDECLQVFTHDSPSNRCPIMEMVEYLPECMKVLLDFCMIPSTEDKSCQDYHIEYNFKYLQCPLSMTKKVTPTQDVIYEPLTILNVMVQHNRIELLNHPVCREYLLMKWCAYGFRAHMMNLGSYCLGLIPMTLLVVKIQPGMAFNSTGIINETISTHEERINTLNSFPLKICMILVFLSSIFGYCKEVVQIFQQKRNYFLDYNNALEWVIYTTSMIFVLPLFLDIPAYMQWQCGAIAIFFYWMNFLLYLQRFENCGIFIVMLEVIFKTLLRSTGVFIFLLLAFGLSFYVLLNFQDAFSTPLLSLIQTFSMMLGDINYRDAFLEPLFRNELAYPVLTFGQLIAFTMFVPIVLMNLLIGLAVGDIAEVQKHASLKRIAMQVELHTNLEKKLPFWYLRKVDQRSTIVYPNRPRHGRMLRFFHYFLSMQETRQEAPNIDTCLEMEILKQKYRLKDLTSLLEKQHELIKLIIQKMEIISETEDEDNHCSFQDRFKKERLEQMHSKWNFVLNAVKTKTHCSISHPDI

Take `Cn1cnc2ncn(Cc3nc(CCc4ccc(Cl)cc4)no3)c(=O)c21`: the Activity (in the data set listed under Rattus norvegicus; in data set [3]; in data set [5]; in the data set listed under Homo sapiens) was greater than 77% in each case. Moreover, the values for the solubility in data set [1] and in data set [7] were 248 µM (≈ 92 µg/mL) and 226 µM (≈ 83.8 µg/mL), respectively. For the same compound, the IC50 (as a rule, the concentration at which inhibition is half-maximal) in [2] was 0.01 µM. Further, in data set [4], the inhibition result is “inactive”. Moreover, the Ratio in data set [6] is reported as 31.
